We go through 17 compounds from ChEMBL document CHEMBL1143023, “Chemical synthesis and biological activities of 16alpha-derivatives of 5alpha-androstane-3alpha,17beta-diol as antiandrogens” (2007).

One may read the inhibition as the change of the read-out against control, counted positive when it falls.

The nature of assay [1]: Inhibition of DHT-stimulated proliferation of androgen sensitive AR+ Shionogi cells at 0.1 uM. The conditions noted are these: Mus musculus. Type of assay: functional.
A short description of assay [2]: Inhibition of DHT-stimulated proliferation of androgen sensitive AR+ Shionogi cells at 1 uM. The conditions noted are these: Mus musculus. In kind it is functional.
Assay [3] is described as follows: Proliferative activity on androgen sensitive AR+ Shionogi cells at 0.1 uM relative to DHT. In kind it is functional, Mus musculus. The essentials: (§1)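 AR+ Shionogi cells were given test compound alone, without DHT, for 10 days. Growth was read as DNA content by a modified Fiszer-Szafarz method. Stimulation % = 100 × [DNA(compound) − DNA(control)]/[DNA(DHT) − DNA(control)], with 0.3 nM DHT set as 100%. One experiment in triplicate.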

The nature of assay [4]: Stimulation of androgen sensitive AR+ Shionogi cell proliferation at 1 uM. Type of assay: functional, Mus musculus. The procedure, abridged: as §1
For assay [5], the system named is PC-3. The experiment in a line: Reduction of non-androgen sensitive AR- PC3 cell growth at 0.3 uM. Type of assay: functional, cell-based. The essentials:
(§2)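 PC-3 human prostate carcinoma (AR−) cells from passage 28 were allowed to adhere for 24 h. Medium was then changed to MEM with 2% charcoal-stripped FBS containing compound from 1000-fold ethanol stocks; the vehicle control was 0.1% EtOH. Cells grew 9 days at 37 °C, 5% CO2, with medium changes every 2–3 days. DNA content was measured; triplicate wells.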

For assay [6], the system named is PC-3. The experiment in a line: Reduction of non-androgen sensitive AR- PC3 cell growth at 1 uM. In kind it is functional, cell-based. The procedure, abridged: as §2

Calls of active or inactive are those of the source. No cut-off for these calls is given here.

`C[C@]12CC[C@@H](O)C[C@@H]1CC[C@@H]1[C@@H]2CC[C@]2(C)[C@@H](O)[C@H](CCCN)C[C@@H]12` had an inhibition at 0.1 µM in assay [1] of 0%. At 1 µM the inhibition in assay [2] was 0%. The Activity in assay [3] is listed as 1%.
`C[C@]12CC[C@H]3[C@@H](CCC4CC(=O)CC[C@@]43C)[C@@H]1C[C@@H](CCCI)[C@@H]2O` (stereo partly specified) had an inhibition at 0.1 µM in assay [1] of 41%. The inhibition at 1 µM in assay [2] turned out to be 76%. This compound also had an Activity in assay [3] of 22%.
The like results for `C[C@]12CCC(=O)C[C@@H]1CC[C@@H]1[C@@H]2CC[C@]2(C)[C@@H](O)[C@H](CCCSC#N)C[C@@H]12` were, in that order, 0%, 45% and 21%.
Turning to `C[C@]12CC[C@H]3[C@@H](CCC4CC(=O)CC[C@@]43C)[C@@H]1C[C@@H](CCCO)[C@@H]2O` (stereo partly specified), 0.1 µM produced 54% inhibition in assay [1]. Testing at 1 µM in assay [2] gave an inhibition of 46%. The same compound registered an Activity in assay [3] of 9%.
For `C[C@]12CC[C@@H](O)C[C@@H]1CC[C@@H]1[C@@H]2CC[C@]2(C)[C@@H](O)[C@H](CCCO)C[C@@H]12`, in assay [1], the inhibition at 0.1 µM stood at 16%. Besides, the inhibition at 1 µM in assay [2] was 35%. The same compound registered an Activity in assay [3] of 0%.
`C[C@]12CC[C@H]3[C@@H](CCC4CC(=O)CC[C@@]43C)[C@@H]1C[C@@H](CCCCl)[C@@H]2O` (stereo partly specified): testing at 0.1 µM in assay [1] gave an inhibition of 44%. Further, at 1 µM the inhibition in assay [2] was 42%. Besides, the Activity in assay [3] turned out to be 36%; in assay [4], 52%. Also, the result in assay [5] and in assay [6] was inactive.
`CO[C@@H]1CC[C@@]2(C)[C@@H](CC[C@@H]3[C@@H]2CC[C@]2(C)[C@@H](O)[C@H](CCCI)C[C@@H]32)C1`: in assay [1], the inhibition at 0.1 µM is 0%. In assay [2], this compound displayed an inhibition at 1 µM of 46%. Besides, the Activity in assay [3] is 0%.
Take `C[C@]12CC[C@@H](O)C[C@@H]1CC[C@@H]1[C@@H]2CC[C@]2(C)[C@@H](O)[C@H](CCCCl)C[C@@H]12`: the inhibition at 0.1 µM in assay [1] amounted to 67%. Testing at 1 µM in assay [2] gave an inhibition of 94%. This compound had an Activity in assay [3] of 0%. The outcome in assay [5] and in assay [6] was inactive.
For the compound `CC(C)(O)C(=O)Nc1ccc([N+](=O)[O-])c(C(F)(F)F)c1` [HYDROXYFLUTAMIDE], the inhibition at 0.1 µM in assay [1] was 67%. In assay [2], this compound displayed an inhibition at 1 µM of 100%. The compound further came in with an Activity in assay [3] of 0%.
In the same order, the values of `C[C@]12CCC(=O)C[C@@H]1CC[C@@H]1[C@@H]2CC[C@]2(C)[C@@H](O)[C@H](CCCOCc3ccc(Br)cc3)C[C@@H]12` are 0%, 0% and 153%.
`C[C@]12CC[C@@H](O)C[C@@H]1CC[C@@H]1[C@@H]2CC[C@]2(C)[C@@H](O)[C@H](CCCI)C[C@@H]12` showed an inhibition at 0.1 µM in assay [1] of 36%. In assay [2], this compound had an inhibition at 1 µM of 90%. Also, in assay [3], the Activity is reported as 0%.
As for `C[C@]12CC[C@@H](O)C[C@@H]1CC[C@@H]1[C@@H]2CC[C@]2(C)[C@@H](O)[C@H](CCCOCc3ccc(Br)cc3)C[C@@H]12`, testing at 0.1 µM in assay [1] gave an inhibition of 0%. 1 µM produced 7% inhibition in assay [2]. Further, in assay [3], the Activity is on record as 163%.
The compound `C[C@]12CC[C@@H](O)C[C@@H]1CC[C@@H]1[C@@H]2CC[C@]2(C)[C@@H](O)[C@H](CCCF)C[C@@H]12` yielded an inhibition at 0.1 µM in assay [1] of 44%. This compound also displayed an inhibition at 1 µM in assay [2] of 70%. Further, the Activity in assay [3] amounted to 0%.
For `C[C@]12CC[C@H]3[C@@H](CCC4CC(=O)CC[C@@]43C)[C@@H]1C[C@@H](CCCN=[N+]=[N-])[C@@H]2O` (stereo partly specified), the inhibition at 0.1 µM in assay [1] came out at 73%. In assay [2], the inhibition at 1 µM is 58%. This compound also gave an Activity in assay [3] of 33%.
The like results for `C[C@]12CC[C@@H](O)C[C@@H]1CC[C@@H]1[C@@H]2CC[C@]2(C)[C@@H](O)[C@H](CCCSC#N)C[C@@H]12` were, in that order, 2%, 50% and 5%.
In the same order, the values of `C[C@]12CC[C@@H](O)C[C@@H]1CC[C@@H]1[C@@H]2CC[C@]2(C)[C@@H](O)[C@H](CCCBr)C[C@@H]12` are 46%, 80% and 0%.
Turning to `C[C@]12CC[C@@H](O)C[C@@H]1CC[C@@H]1[C@@H]2CC[C@]2(C)[C@@H](O)[C@H](CCCN=[N+]=[N-])C[C@@H]12`, in assay [1], the inhibition at 0.1 µM turned out to be 58%. The compound further returned an inhibition at 1 µM in assay [2] of 89%. Further, in assay [3], the Activity is listed as 0%.
